# Compounds with a hit are over-represented: about 2.2% of the library has one in this group of screens.
# M1 PAM: human CHRM1 positive allosteric modulation; CHO-K1 hM1, Fluo-8 calcium fluorescence, ACh EC20; 0% = ACh EC20, 100% = maximal ACh; activation, % at 3 µM; P11229; 0.088% of 360,000 active; in the data active = activation above about 19%, passing the limit was not always enough
# M5 antag: antagonists of human muscarinic M5 receptor (CHRM5); P08912; CHO-hM5 cells, Fluo-8 calcium fluorescence, ACh EC80; 0.59% of 360,000 active; AID 624040; inhibition, % at 3 µM;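 active = inhibition above a per-plate cutoff, the mean of that plate's test compounds plus 3 SD, cut at about 27% in these data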
# Target sequence (P08912 whole entry, looked up): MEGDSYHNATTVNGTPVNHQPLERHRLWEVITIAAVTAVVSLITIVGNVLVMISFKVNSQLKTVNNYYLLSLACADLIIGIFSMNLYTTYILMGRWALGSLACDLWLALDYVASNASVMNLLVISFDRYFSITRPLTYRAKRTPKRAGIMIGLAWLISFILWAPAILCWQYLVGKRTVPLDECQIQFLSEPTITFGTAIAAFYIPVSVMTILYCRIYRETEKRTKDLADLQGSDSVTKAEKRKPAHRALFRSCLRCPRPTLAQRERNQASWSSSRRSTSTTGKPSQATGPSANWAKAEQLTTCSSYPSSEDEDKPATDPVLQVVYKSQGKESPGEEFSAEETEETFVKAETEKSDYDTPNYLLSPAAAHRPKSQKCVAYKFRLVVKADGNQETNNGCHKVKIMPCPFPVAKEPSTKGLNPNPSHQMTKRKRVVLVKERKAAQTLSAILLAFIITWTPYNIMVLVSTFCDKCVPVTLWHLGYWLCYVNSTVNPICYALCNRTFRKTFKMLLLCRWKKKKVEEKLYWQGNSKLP
# CHRM1 agonist: human M1 muscarinic receptor agonism. CHO-K1 hM1, Fluo-8 calcium fluorescence, agonist mode; 0% DMSO, 100% acetylcholine EC100. AID 588814. activation, % at 3 µM. 0.33% of 360,000 active. P11229;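 active = activation above the run's mean compound activation plus 3 SD, cut at about 16% in these data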;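 also: peak over basal fluorescence ratio within a 140 s kinetic read after compound addition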
# M1 antag: blocks human M1 muscarinic receptor; inhibition, % at 3 µM; 1.3% of 360,000 active; AID 588852; P11229; CHO-K1 hM1, Fluo-8 calcium fluorescence, ACh EC80 antagonist;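 active = percent inhibition above its own plate's cutoff, namely the mean of that plate's compound wells plus 3 SD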;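 also: peak over basal fluorescence ratio during 140 s after agonist addition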
# M5 PAM: CHRM5 positive allosteric modulation; P08912; CHO-K1 hM5, Fluo-8 calcium, ACh EC20 PAM; 0% = ACh EC20, 100% = ACh EC100; activation, % at 3 µM; 0.3% of 360,000 active; AID 624038;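 active = activation above the run cutoff, the mean activation of all test compounds plus 3 SD, cut at about 18% in these data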
#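 Measured by: Fluo-8 calcium fluorescence; material: human M5 receptor in CHO-K1 cells; schedule: Post-acetylcholine fluorescence recording 140 s; benchmarks: low control EC20 acetylcholine (0%), high control EC100 acetylcholine (100%); read-out: Max/basal fluorescence ratio as % of EC20–EC100 ACh window; compound: single dose, 3 µM nominal final test concentration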
# CHRM5 agonist: CHRM5 agonism in calcium assay; activation, % at 3 µM; AID 624037; CHO-K1 hM5 cells, Fluo-8 calcium fluorescence; 0% DMSO wells, 100% maximal acetylcholine response; 0.19% of 360,000 active; P08912;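 active = activation above the run's mean over test compounds plus 3 SD, cut at about 23% in these data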;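 also: signal is peak over basal fluorescence ratio across the kinetic read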
# A number is an active result; n = inactive; x = not tested or not shown.
SMILES,M1 PAM,M5 antag,CHRM1 agonist,M1 antag,M5 PAM,CHRM5 agonist
COc1cc(/C=C2\SC(=S)N(NC(=O)c3ccccc3O)C2=O)ccc1O,n,n,20,n,n,n
O=C1CC(c2ccccc2)Cc2nc3ncnn3cc21 (stereo unspecified),n,n,n,n,n,n
O=C(N/C(=C\c1ccco1)C(=O)N1CCOCC1)c1ccccc1Cl,n,n,n,n,n,n
Cc1cc(Cl)cc(Cl)c1OCC(=O)NCc1ccco1,n,n,n,n,22,n
CCc1noc(C)c1C(=O)Nc1nc(-c2ccc(OC)c(OC)c2)cs1,n,n,n,n,n,n
COC(=O)c1ccc(CN2CCN(Cc3ccccc3)C(CCO)C2)cc1 (stereo unspecified),n,n,n,n,n,n
CC(=O)c1c(C)[nH]c(C(=O)CN2C(=O)NC(C)(c3ccc4c(c3)OCO4)C2=O)c1C (stereo unspecified),n,n,n,n,n,n
O=C(NCc1ccc2c(c1)OCO2)C(=O)Nc1cc2c3c(c1)CC(=O)N3CCC2,n,n,n,n,n,n
O=C(c1[nH]c(C(F)(F)F)nc1-c1ccccc1)N1CCN(c2ccccc2)CC1,n,n,n,n,n,n
CC(C)c1nc2c(c(=O)c3ccccc3n2C)c(=O)n1CCc1ccccc1,n,n,20,n,n,n
CC(C)N(CCNC(=O)C1CCCN(c2ncnc3c2nc2n3CCCCC2)C1)Cc1ccccc1 (stereo unspecified),n,n,n,38.0,n,n
COc1ccc(CN2C(=NC(=O)c3ccccc3)SC3CS(=O)(=O)CC32)cc1 (stereo unspecified),n,n,n,n,n,n
O=C(NNC(=S)NC(=O)c1cccc([N+](=O)[O-])c1)c1ccc(O)cc1,n,n,n,n,n,n
CCN1CCN(CCCNC(=O)c2ccc(/C=C3/Sc4ccccc4N(Cc4ccccc4F)C3=O)cc2)CC1,n,n,n,29,n,n
N=C(N)SCC1=CCS(=O)(=O)C1,n,31.5,n,n,n,n
CCC(C)C(=O)Nc1ccc(OC)cc1[N+](=O)[O-] (stereo unspecified),n,n,n,n,n,n
CN(CC(=O)Nc1cccc(F)c1)C(=O)Cc1n[nH]c(=O)c2ccccc12,n,n,n,41,n,n
O=NN(CCc1ccncc1)c1ccc(OCc2ccccc2)cc1,n,34,n,n,n,n
O=C(CCc1ccccc1)Nc1nc2nc(-c3ccccc3)cc(=O)n2[nH]1,n,n,n,n,n,n
Cc1ccc(C(=O)Nc2nc(C(N)C(C)C)cs2)cc1 (stereo unspecified),n,n,n,n,n,n
CCOC(=O)C1(C)CCCCN1C(=O)c1cccnc1 (stereo unspecified),27.2,n,n,n,n,n
Cc1ccc(S(=O)(=O)N2[C@@H](c3ccc(Br)cc3)C(C(=O)O)=C[C@H]2C(C)(C)C)cc1,n,n,n,n,n,n
NCCCC(=O)N1c2ccccc2Sc2ccc(Cl)cc21,n,77,n,100,n,n
CCCCN(C(=O)c1cc2ccccc2o1)c1c(N)n(CCCC)c(=O)[nH]c1=O,n,n,n,n,n,n
O=C(N[C@@H](Cc1ccccc1)C(=O)NC1CC1)c1ccc(Cl)cc1,n,n,n,n,n,n
SMILES,M1 PAM,M5 antag,CHRM1 agonist,M1 antag,M5 PAM,CHRM5 agonist
Cc1nc2cc(C(=O)O)ccc2n1-c1ccccc1,n,n,n,n,n,n
Cc1c(N=Cc2c(O)n(C3CCCCC3)c(=O)[nH]c2=O)c(=O)n(-c2ccccc2)n1C,n,n,n,n,19.8,n
CCOC(=O)N1CCC(NCCNC(=O)c2cccs2)CC1,n,n,31,n,n,n
O=C1C=C(O)c2cccc(O)c2C1=O,n,n,n,n,n,n
CC(CCc1ccc(O)cc1)NCCC(c1ccccc1)c1ccccc1 (stereo unspecified),n,n,n,45,n,n
O=c1[nH]cc(F)c(=O)n1C1OC(CO)C(O)C1O (stereo unspecified),x,n,x,x,n,n
CC(=O)c1ccc(OCC(=O)OCc2cc(-c3ccco3)on2)cc1,n,n,n,n,n,n
O=C(CSc1nc2c(c(=O)[nH]1)CCC2)Nc1cccc(Cl)c1,n,n,17,n,n,n
CCS(=O)(=O)N1CCN(c2ncnc3sc(C)c(C)c23)CC1,n,n,n,n,n,n
NC(=S)NNC(=O)C12CC3CC(CC(C3)C1)C2,n,n,29.3,23.4,n,n
C/C(=N/NC(=O)c1cc(-c2ccccc2)nc2c(Cl)cccc12)c1cccnc1,n,n,n,n,25,n
O=C(Cn1nnc(-c2ccc(F)cc2)n1)NC(=O)NC1CCCCC1,n,n,n,n,n,n
COc1ccc(CN2CCCC(C(=O)c3ccc(Cl)cc3)C2)cc1Cn1cccn1 (stereo unspecified),n,n,n,58.5,n,n
CCCCCc1ccc(OCCC[n+]2ccccc2)c(CCCCC)c1,n,32.0,n,69.1,n,n
O=S(=O)(c1ccc(F)c(F)c1F)N1CCN(c2ncnc3sccc23)CC1,n,n,n,n,n,n
CCC1(c2ccc(F)cc2)NC(=O)N(CC(=O)Nc2ccccc2Cl)C1=O (stereo unspecified),n,n,36,n,n,33
COc1ccc(CCC(=O)NNC(=O)c2cc(Cl)ccc2OC)cc1,n,n,n,n,n,n
O=C(CSc1ncccn1)NCCC1=CCCCC1,n,n,n,n,n,n
Cc1cc(C)c2nc(N3C(=O)C(O)=C(C(=O)c4ccco4)C3c3cccc(O)c3)sc2c1 (stereo unspecified),n,n,n,n,n,n
Cc1ccc(NC(=O)N2CCN(C/C=C/c3ccccc3)CC2)cc1,n,n,n,n,n,n
Cn1c(CCN2CCN(c3ccccn3)CC2)nc2cc(NC(=O)COc3ccccc3)ccc21,n,n,n,58,n,n
COc1ccc(OC)c(/C=N/NC(=O)CCN2CCN(C(c3ccccc3)c3ccccc3)CC2)c1,n,n,n,48.0,n,n
CCC(C(=O)NC1CCCCC1)n1c(SCc2cccc(C)c2)nc2ccncc21 (stereo unspecified),n,n,n,n,n,n
CCOc1ccc(/C=N/NC(=O)c2nnn(-c3nonc3N)c2-c2cccs2)cc1,n,n,44,n,n,33
Cn1cc(C2N3CC4(C)CN2CC(C)(C3)C4=O)c2ccccc21 (stereo unspecified),n,n,n,n,n,n
